Eight molecules from article PMC5538437 (Genes & Development, 2017) can be followed below.

For orientation: Kd means the free concentration of one partner at which half of the binding sites on the other are occupied at equilibrium, for simple one-to-one binding.

For one assay, the system named is endogenous GYF2. As to the kind of experiment: Pull-down of GYF2 by tagged 4EHP in HEK293T cells. It is filed as binding, human. Conditions: Western blot. In a few lines: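 Streptavidin pull-downs used HEK293T lysates containing RNase A and expressed V5-SBP-4EHP, wild type or mutants. V5-SBP-MBP was the negative control. Inputs (1–1.5%) and bound fractions (up to 30% for GYF2) were analysed by Western blot with anti-V5 and anti-GYF2 antibodies, using ECL detection.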
In general terms: In western blotting, separated proteins are transferred to a membrane and probed.

The subject of a further assay is endogenous GYF1. As to the kind of experiment: Pull-down of GYF1 by tagged 4EHP in HEK293T cells. It is filed as binding, human. Conditions: V5-SBP-4EHP, Western blot.
The target in assay [1] is T1, 4EHP used for ITC, wild type (human, UniProt O60573 1-245).
T1 sequence: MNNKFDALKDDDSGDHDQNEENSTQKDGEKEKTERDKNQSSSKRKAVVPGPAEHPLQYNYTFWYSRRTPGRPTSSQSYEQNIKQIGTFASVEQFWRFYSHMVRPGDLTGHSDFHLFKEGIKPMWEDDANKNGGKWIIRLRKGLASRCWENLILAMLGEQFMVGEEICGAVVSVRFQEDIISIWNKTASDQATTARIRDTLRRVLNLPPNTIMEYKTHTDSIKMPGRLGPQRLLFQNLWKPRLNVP
As to the kind of experiment: ITC. For orientation: In ITC the heat of successive injections is recorded.

For a further assay, the system named is 4EHP. As to the kind of experiment: Pull-down / coimmunoprecipitation with 4EHP in HEK293T cell lysates. Format: binding, human. To be noted: Western blot. In a few lines:
(§1)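 Streptavidin-bead pull-down from RNase A-treated HEK293T lysates of cells expressing V5-SBP-tagged 4EHP or eIF4E (wild type or mutants). Co-bound endogenous GYF2, 4E-T and 4E-BP1 were probed; for 4EHP, co-expressed GFP-4E-BP1 was also probed, with V5-SBP-MBP as negative control. Inputs and bound fractions were analysed by Western blot with anti-V5, anti-GFP, anti-GYF2 and other antibodies, using ECL detection.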

A further assay deals with T2, 4EHP S99N used for ITC (human, UniProt O60573 1-245, S99N).
T2 sequence: T1 sequence with S99N
As to the kind of experiment: ITC.

Assay [2] concerns the target T3, 4EHP-His6 (residues A52–F234), RE-LL mutant, of the competition assays (human, UniProt O60573 52-234, R103L | E149L).
T3 sequence: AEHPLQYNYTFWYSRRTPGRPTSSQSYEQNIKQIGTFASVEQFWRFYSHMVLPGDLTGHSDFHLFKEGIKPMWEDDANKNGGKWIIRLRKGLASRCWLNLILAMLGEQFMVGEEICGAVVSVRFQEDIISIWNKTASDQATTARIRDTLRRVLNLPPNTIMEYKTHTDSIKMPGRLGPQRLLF
As to the kind of experiment: pull-down.

For the next assay, the system named is eIF4E. As to the kind of experiment: Pull-down / coimmunoprecipitation with eIF4E in HEK293T cell lysates. To be noted: streptavidin pull-down, Western blot. Format: binding, human. In short, it runs like this: as §1

Changes are numbered by the printed parent chain. Names may count otherwise.

B1: 4EHP RE-LL: 4EHP R103L, E149L; auxiliary surface mutant (protein)
chain: T1 sequence with R103L, E149L
Regarding B1, the “binding to endogenous GYF2” value in the assay on endogenous GYF2 is reported as “strongly reduced binding to endogenous GYF2”. Also, in the assay on endogenous GYF1, the “binding to endogenous GYF1” value was “disrupted binding to endogenous GYF1”.

B2: 4EHP S99N: 4EHP S99N; dorsal surface mutant (protein, UniProt O60573 1-245, looked up, variant S99N)
Eukaryotic translation …: T1 sequence with S99N
With B2, the “binding to endogenous GYF2” value with endogenous GYF2 is listed as “Binding of GYF2 was not affected by the S99N mutation”.

B3: 4EHP cap: 4EHP W124A; cap-binding pocket mutant (protein, UniProt O60573 1-245, looked up, variant W124A)
Eukaryotic translation …: T1 sequence with W124A
B3: the “binding to endogenous GYF2” value in the assay with endogenous GYF2 is reported as “still binds to GYF1/2”.

B4: GYF2 C+L+NC peptide, ITC (peptide)
chain: KYKLADYRYGREEMLALFLKDNKIPSDLLDKEFLPILQ
In assay [1], B4 came in with a Kd of 14 nM.

B5: GYF1 A2+3*: GYF1 E86A, N95F; auxiliary site 2 mutant (listed as A2*) (protein, UniProt O75420 1-1035, looked up, variant E86A N95F)
GRB10-interacting GYF protein …: MAAETLNFGPEWLRALSGGGSVASPPPSPAMPKYKLADYRYGREEMLALYVKENKVPEELQDKEFAAVLQDEPLQPLALEPLTEEAQRNFSLSVFSVAVLRLMGKGAGPPLAGTSRGRGSTRSRGRGRGDSCFYQRSIEEGDGAFGRSPREIQRSQSWDDRGERRFEKSARRDGARCGFEEGGAGPRKEHARSDSENWRSLREEQEEEEEGSWRLGAGPRRDGDRWRSASPDGGPRSAGWREHGERRRKFEFDLRGDRGGCGEEEGRGGGGSSHLRRCRAPEGFEEDKDGLPEWCLDDEDEEMGTFDASGAFLPLKKGPKEPIPEEQELDFQGLEEEEEPSEGLEEEGPEAGGKELTPLPPQEEKSSSPSPLPTLGPLWGTNGDGDETAEKEPPAAEDDIRGIQLSPGVGSSAGPPGDLEDDEGLKHLQQEAEKLVASLQDSSLEEEQFTAAMQTQGLRHSAAATALPLSHGAARKWFYKDPQGEIQGPFTTQEMAEWFQAGYFSMSLLVKRGCDEGFQPLGEVIKMWGRVPFAPGPSPPPLLGNMDQERLKKQQELAAAALYQQLQHQQFLQLVSSRQLPQCALREKAALGDLTPPPPPPPQQQQQQLTAFLQQLQALKPPRGGDQNLLPTMSRSLSVPDSGRLWDVHTSASSQSGGEASLWDIPINSSTQGPILEQLQLQHKFQERREVELRAKREEEERKRREEKRRQQQQEEQKRRQEEEELFRRKHVRQQELLLKLLQQQQAVPVPPAPSSPPPLWAGLAKQGLSMKTLLELQLEGERQLHKQPPPREPARAQAPNHRVQLGGLGTAPLNQWVSEAGPLWGGPDKSGGGSSGLGLWEDTPKSGGSLVRGLGLKNSRSSPSLSDSYSHLSGRPIRKKTEEEEKLLKLLQGIPRPQDGFTQWCEQMLHTLSATGSLDVPMAVAILKEVESPYDVHDYIRSCLGDTLEAKEFAKQFLERRAKQKASQQRQQQQEAWLSSASLQTAFQANHSTKLGPGEGSKAKRRALMLHSDPSILGYSLHGSSGEIESVDDY
Consider B5, for which the “interaction with 4EHP in cells, overexpressed binding partner” value in the assay on 4EHP (HEK293T cells, GFP-tagged protein and V5-SBP-4EHP) is recorded as “did not affect binding to overexpressed 4EHP in human cells”.

B6: 4E-BP1 peptide, ITC (peptide)
chain: TRIIYDRKFLMECRNSPVTKTPPRDLPTIPGVTS
For B6, the Kd with 4EHP S99N used for ITC was 4 nM; in assay [1], 55 nM.

B7: 4E-BP1 peptide (residues T50–S83) with C-terminal GB1 tag, of the competition assays (domain or fragment)
chain: B6 chain
As to B7, the binding result in assay [2] was “binds”.

B8: 4E-T: Hs 4E-T Q9NRA8, full-length (1–985) (protein)
chain: MDRRSMGETESGDAFLDLKKPPASKCPHRYTKEELLDIKELPHSKQRPSCLSEKYDSDGVWDPEKWHASLYPASGRSSPVESLKKELDTDRPSLVRRIVDPRERVKEDDLDVVLSPQRRSFGGGCHVTAAVSSRRSGSPLEKDSDGLRLLGGRRIGSGRIISARTFEKDHRLSDKDLRDLRDRDRERDFKDKRFRREFGDSKRVFGERRRNDSYTEEEPEWFSAGPTSQSETIELTGFDDKILEEDHKGRKRTRRRTASVKEGIVECNGGVAEEDEVEVILAQEPAADQEVPRDAVLPEQSPGDFDFNEFFNLDKVPCLASMIEDVLGEGSVSASRFSRWFSNPSRSGSRSSSLGSTPHEELERLAGLEQAILSPGQNSGNYFAPIPLEDHAENKVDILEMLQKAKVDLKPLLSSLSANKEKLKESSHSGVVLSVEEVEAGLKGLKVDQQVKNSTPFMAEHLEETLSAVTNNRQLKKDGDMTAFNKLVSTMKASGTLPSQPKVSRNLESHLMSPAEIPGQPVPKNILQELLGQPVQRPASSNLLSGLMGSLEPTTSLLGQRAPSPPLSQVFQTRAASADYLRPRIPSPIGFTPGPQQLLGDPFQGMRKPMSPITAQMSQLELQQAALEGLALPHDLAVQAANFYQPGFGKPQVDRTRDGFRNRQQRVTKSPAPVHRGNSSSPAPAASITSMLSPSFTPTSVIRKMYESKEKSKEEPASGKAALGDSKEDTQKASEENLLSSSSVPSADRDSSPTTNSKLSALQRSSCSTPLSQANRYTKEQDYRPKATGRKTPTLASPVPTTPFLRPVHQVPLVPHVPMVRPAHQLHPGLVQRMLAQGVHPQHLPSLLQTGVLPPGMDLSHLQGISGPILGQPFYPLPAASHPLLNPRPGTPLHLAMVQQQLQRSVLHPPGSGSHAAAVSVQTTPQNVPSRSGLPHMHSQLEHRPSQRSSSPVGLAKWFGSDVLQQPLPSMPAKVISVDELEYRQ
Take B8: in the assay on 4EHP (HEK293T cell lysates, streptavidin pull-down), the “interaction with 4EHP in cell lysates, endogenous binding partner” value was “interacted with both eIF4E and 4EHP”. In the assay with eIF4E, the “interaction with eIF4E in cell lysates” value is “interacted with both eIF4E and 4EHP”.
